According to ChEMBL document CHEMBL4765325, “Discovery of dihydropyrrolidones as novel inhibitors against influenza A virus” (Eur J Med Chem, 2020):
Activity calls are given as the source filed them. No cut-off for these calls is given here.

Legend:
Influenza A virus [1] = test: Antiviral activity against Influenza A virus (A/Puerto Rico/8/34(H1N1)) infected in dog MDCK cells assessed as reduction in virus-induced cytopathogenicity incubated for 48 hrs by microscopic analysis; assay type: functional, organism-based; conditions: A/Puerto Rico/8/1934(H1N1)
Influenza A virus [2] = test: Antiviral activity against Influenza A virus (A/Fort Monmouth/1/1947(H1N1)) infected in dog MDCK cells assessed as reduction in virus-induced cytopathogenicity incubated for 48 hrs by microscopic analysis; assay type: functional, organism-based
[3] = Selectivity index, ratio of CC50 for dog MDCK cells to IC50 for antiviral activity against Influenza A virus (A/Fort Monmouth/1/1947(H1N1)); assay type: toxicity; conditions: read-out: Ratio CC50/IC50
Method in brief: (§1)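 SI = CC50/IC50, both from MTT read-outs in MDCK cells in triplicate. Cytotoxicity: 2 × 10⁴ cells/well, overnight at 37 °C with 5% CO2, then compound at 1.56–400 µM for 48 h, MTT 4 h, DMSO, A570. Antiviral: cells infected 1 h, washed, then cultured 48 h in DMEM with TPCK and two-fold serial compound dilutions.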

Influenza A virus [4] = test: Antiviral activity against Influenza A virus (A/Puerto Rico/8/34(H1N1)) infected in dog MDCK cells assessed as reduction in viral replication at 40 uM measured upto 10 hrs; assay type: functional, organism-based; conditions: A/Puerto Rico/8/1934(H1N1), time hrs <=10
Method in brief: (§2)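 Time-of-addition assay with PR8. After unabsorbed virus was removed, cells received compound during the intervals 0–2, 2–5, 5–8, 8–10 or 0–10 h, covering one replication cycle. At 10 h p.i., viral NP protein was read by western blot and viral mRNA by qRT-PCR. Three independent experiments, mean SD.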

MDCK [5] = test: Downregulation of NOX1 in dog MDCK cells infected with Influenza A virus (A/Puerto Rico/8/34(H1N1)) at 40 uM incubated for 24 hrs by qRT-PCR analysis; assay type: functional, cell-based; conditions: Canis lupus familiaris
Method in brief: (§3)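 Virus-infected MDCK cells were treated with compound for 24 h. Expression of each gene was then measured by qRT-PCR using gene-specific primers, against an untreated control group.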

Influenza A virus [6] = test: Antiviral activity against Influenza A virus (A/Puerto Rico/8/34(H1N1)) infected in dog MDCK cells assessed as reduction in viral replication by measuring NP level incubated for 24 hrs by Western blot analysis; assay type: functional, organism-based; conditions: A/Puerto Rico/8/1934(H1N1), dose 5-40 µM
Method in brief: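 Two-fold serial compound dilutions were added to PR8-infected MDCK cells after virus adsorption, and cells were harvested at 24 h p.i. Equal lysate protein was run on 10% SDS-PAGE and transferred to PVDF. Blots were probed with anti-NP (1:2000) and β-actin as loading control, then an HRP secondary, with chemiluminescent detection.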

H3N2 subtype = test: Antiviral activity against Influenza A virus (A/Aichi/2/1968(H3N2)) infected in dog MDCK cells assessed as reduction in virus-induced cytopathogenicity incubated for 48 hrs by microscopic analysis; assay type: functional, cell-based
[7] = Selectivity index, ratio of CC50 for dog MDCK cells to IC50 for antiviral activity against Influenza A virus (A/Puerto Rico/8/34(H1N1)); assay type: toxicity; conditions: read-out: Ratio CC50/IC50; method in brief: as §1
Influenza A virus [8] = test: Antiviral activity against Influenza A virus (A/Puerto Rico/8/34(H1N1)) infected in human A549 cells assessed as reduction in viral replication by measuring NP expression at 40 uM measured upto 10 hrs by qRT-PCR analysis; assay type: functional, organism-based; conditions: A/Puerto Rico/8/1934(H1N1), time hrs <=10; method in brief: as §2
Influenza A virus [9] = test: Antiviral activity against Influenza A virus (A/Puerto Rico/8/34(H1N1)) infected in human A549 cells assessed as reduction in viral replication by measuring HA mRNA expression at 5 to 40 uM incubated for 24 hrs by qRT-PCR analysis; assay type: functional, organism-based; conditions: A/Puerto Rico/8/1934(H1N1), dose 5-40 µM
Influenza A virus [10] = test: Antiviral activity against Influenza A virus (A/Puerto Rico/8/34(H1N1)) infected in dog MDCK cells assessed as reduction in viral replication by measuring HA mRNA expression measured upto 72 hrs by qRT-PCR analysis; assay type: functional, organism-based; conditions: A/Puerto Rico/8/1934(H1N1), time hrs <=72
Method in brief: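 Viral HA mRNA was measured by qRT-PCR in IAV-infected MDCK cells treated with serially diluted compound, at 24, 48 and 72 h p.i. Ribavirin served as positive control; data are mean SD.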

Influenza A virus [11] = test: Antiviral activity against Influenza A virus (A/Puerto Rico/8/34(H1N1)) infected in dog MDCK cells assessed as reduction in viral replication by measuring NP level incubated for 24 hrs by immunofluorescence staining based Ti-Eclipse inverted fluorescence microscopic analysis; assay type: functional, organism-based; conditions: A/Puerto Rico/8/1934(H1N1), dose 5-40 µM
Method in brief: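 MDCK cells were infected with PR8 at 100TCID₅₀ and treated with varied compound concentrations. At 24 h p.i. they were washed with cold PBS, fixed in 4% paraformaldehyde for 10 min and blocked in 3% BSA for 1 h at room temperature. Staining used anti-NP (1:250) overnight at 4 °C, then a FITC secondary for 1 h, with DAPI nuclear counterstain; cells were imaged by fluorescence microscopy.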

Influenza A virus [12] = test: Antiviral activity against Influenza A virus (A/Puerto Rico/8/34(H1N1)) infected in dog MDCK cells assessed as reduction in viral replication by measuring NP expression at 40 uM measured upto 10 hrs by Western blot analysis; assay type: functional, organism-based; conditions: A/Puerto Rico/8/1934(H1N1), time hrs <=10; method in brief: as §2
[13] = Cytotoxicity against dog MDCK cells assessed as reduction in cell viability incubated for 48 hrs by MTT assay; assay type: cell-based, Canis lupus familiaris
Method in brief: (§4)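 MDCK or A549 cells were seeded at 2 × 10⁴ per well and incubated overnight at 37 °C, 5% CO₂. Compound (1.56 to 400) was added for 48 h, followed by MTT for 4 h at 37 °C and DMSO to dissolve the formazan. Absorbance was read at 570 nm and CC₅₀ calculated.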

Influenza A virus [14] = test: Antiviral activity against Influenza A virus (A/Puerto Rico/8/34(H1N1)) infected in dog MDCK cells assessed as reduction in plaque formation incubated for 48 hrs by crystal violet staining based assay; assay type: functional, organism-based; conditions: A/Puerto Rico/8/1934(H1N1), dose 5-40 µM
Method in brief: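 Plaque reduction assay in PR8-infected MDCK cells across a range of compound doses. Cells were fixed with 4% paraformaldehyde and stained with crystal violet. Inhibition was scored by counting plaques.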

MDCK [15] = test: Upregulation of MxA in dog MDCK cells infected with Influenza A virus (A/Puerto Rico/8/34(H1N1)) at 40 uM incubated for 24 hrs by qRT-PCR analysis; assay type: functional, cell-based; conditions: Canis lupus familiaris; method in brief: as §3
[16] = Cytotoxicity against human A549 cells assessed as reduction in cell viability incubated for 48 hrs by MTT assay; assay type: cell-based; method in brief: as §4
Influenza A virus [17] = test: Antiviral activity against Influenza A virus 690 (H3) infected in dog MDCK cells assessed as reduction in virus-induced cytopathogenicity incubated for 48 hrs by microscopic analysis; assay type: functional, organism-based
[18] = Selectivity index, ratio of CC50 for dog MDCK cells to IC50 for antiviral activity against Influenza A virus (A/Aichi/2/1968(H3N2)); assay type: toxicity; conditions: read-out: Ratio CC50/IC50; method in brief: as §1
MDCK [19] = test: Upregulation of IFN-beta in dog MDCK cells infected with Influenza A virus (A/Puerto Rico/8/34(H1N1)) at 40 uM incubated for 24 hrs by qRT-PCR analysis; assay type: functional, cell-based; conditions: Canis lupus familiaris; method in brief: as §3
[20] = Selectivity index, ratio of CC50 for dog MDCK cells to IC50 for antiviral activity against Influenza A virus 690 (H3); assay type: toxicity; conditions: read-out: Ratio CC50/IC50; method in brief: as §1

| SMILES | IC50 (Influenza A virus [1]) [µM] | also measured |
| --- | --- | --- |
| CCOC(=O)C1=C(Nc2ccc(C(F)(F)F)cc2)C(=O)N(c2ccc(C(F)(F)F)cc2)C1c1ccc(C(F)(F)F)cc1 (stereo not given) | 67.2 |  |
| COC(=O)C1=C(Nc2cccc(C(F)(F)F)c2)C(=O)N(c2cccc(C(F)(F)F)c2)C1c1ccccc1 (stereo not given) | 16.1 |  |
| NC(=O)c1ncn([C@@H]2O[C@H](CO)[C@@H](O)[C@H]2O)n1 [RIBAVIRIN] | 2.84 |  |
| CCOC(=O)C1=C(Nc2ccc(OC)cc2)C(=O)N(c2ccc(OC)cc2)C1c1ccccc1 (stereo not given) | > 400 |  |
| CCOC(=O)C1=C(Nc2ccc(C(F)(F)F)cc2)C(=O)N(c2ccc(C(F)(F)F)cc2)C1 | 222 |  |
| CCOC(=O)C1=C(Nc2cccc(Cl)c2)C(=O)N(c2cccc(Cl)c2)C1c1ccccc1 (stereo not given) | 6.91 |  |
| CCOC(=O)C1=C(Nc2ccc(C(F)(F)F)cc2)C(=O)N(c2ccc(C(F)(F)F)cc2)C1c1ccc(F)cc1 (stereo not given) | 7.63 |  |
| CCOC(=O)C1=C(Nc2ccc(C(F)(F)F)cc2)C(=O)N(c2ccc(C(F)(F)F)cc2)C1c1ccc([N+](=O)[O-])cc1 (stereo not given) | > 400 |  |
| CCOC(=O)C1=C(Nc2ccc(C(F)(F)F)cc2)C(=O)N(c2ccc(C(F)(F)F)cc2)C1c1ccc(Br)cc1 (stereo not given) | > 400 |  |
| COC(=O)C1=C(Nc2ccc(C(F)(F)F)cc2)C(=O)N(c2ccc(C(F)(F)F)cc2)C1c1ccccc1 (stereo not given) | 11.9 |  |
| CCOC(=O)C1=C(Nc2ccc(C(F)(F)F)cc2)C(=O)N(c2ccc(C(F)(F)F)cc2)C1c1cccc(C(F)(F)F)c1 (stereo not given) | 11.8 |  |
| CCOC(=O)C1=C(Nc2cccc(C(F)(F)F)c2)C(=O)N(c2cccc(C(F)(F)F)c2)C1c1ccccc1 (stereo not given) | 30.9 |  |
| CCOC(=O)C1=C(Nc2ccc(C(F)(F)F)cc2)C(=O)N(c2ccc(C(F)(F)F)cc2)C1c1ccc(OC(F)(F)F)cc1 (stereo not given) | 128 |  |
| CCOC(=O)C1=C(NC2CCCCC2)C(=O)N(C2CCCCC2)C1c1ccccc1 (stereo not given) | > 400 |  |
| CCOC(=O)C1=C(Nc2ccc(C(F)(F)F)cc2)C(=O)N(c2ccc(C(F)(F)F)cc2)C1c1ccccc1 (stereo not given) | 3.11 | IC50 (Influenza A virus [2]): 3.58 µM; selectivity ratio [3]: > 112; Activity (Influenza A virus [4]): Active; Activity (MDCK [5]): Active; Activity (Influenza A virus [6]): Dose-dependent effect; IC50 (H3N2 subtype): 5.26 µM; selectivity ratio [7]: > 129; Activity (Influenza A virus [8]): Active; Activity (Influenza A virus [9]): Active; Activity (Influenza A virus [10]): Active; Activity (Influenza A virus [11]): Dose-dependent effect; Activity (Influenza A virus [12]): Active; CC50 at 48 h [13]: > 400 µM; Activity (Influenza A virus [14]): Dose-dependent effect; Activity (MDCK [15]): Active; CC50 at 48 h [16]: > 400 µM; IC50 (Influenza A virus [17]): 7.13 µM; selectivity ratio [18]: > 76; Activity (MDCK [19]): Active; selectivity ratio [20]: > 56.1 |
| CCOC(=O)C1=C(Nc2ccc(C(F)(F)F)cc2)C(=O)N(c2ccc(C(F)(F)F)cc2)C1c1ccc(C)cc1 (stereo not given) | 68.5 |  |
| CCOC(=O)C1=C(Nc2ccc(C(F)(F)F)cc2)C(=O)N(c2ccc(C(F)(F)F)cc2)C1c1ccc(Br)s1 (stereo not given) | > 400 |  |
| CCOC(=O)C1=C(Nc2ccccc2)C(=O)N(c2ccccc2)C1c1ccccc1 (stereo not given) | > 400 |  |
| CCOC(=O)C1=C(Nc2ccc(Br)cc2)C(=O)N(c2ccc(Br)cc2)C1c1ccccc1 (stereo not given) | > 400 |  |
| CCOC(=O)C1=C(Nc2ccc(Cl)cc2)C(=O)N(c2ccc(Cl)cc2)C1c1ccccc1 (stereo not given) | > 400 |  |
| CCOC(=O)C1=C(Nc2ccc(C(F)(F)F)cc2)C(=O)N(c2ccc(C(F)(F)F)cc2)C1c1ccc(C(C)(C)C)cc1 (stereo not given) | > 400 |  |
| CCOC(=O)C1=C(Nc2ccc(C(F)(F)F)cc2)C(=O)N(c2ccc(C(F)(F)F)cc2)C1c1cccc(OC)c1 (stereo not given) | 9.23 |  |
| CCOC(=O)C1=C(Nc2ccc(C(F)(F)F)cc2)C(=O)N(c2ccc(C(F)(F)F)cc2)C1c1cccc2ccccc12 (stereo not given) | 11.8 |  |
| CCOC(=O)C1=C(Nc2ccc(C(C)C)cc2)C(=O)N(c2ccc(C(C)C)cc2)C1c1ccccc1 (stereo not given) | > 400 |  |
| CCOC(=O)C1=C(Nc2ccc(C(F)(F)F)cc2)C(=O)N(c2ccc(C(F)(F)F)cc2)C1c1ccc(C#N)cc1 (stereo not given) | > 400 |  |
| CCOC(=O)C1=C(Nc2ccc(C(C)(C)C)cc2)C(=O)N(c2ccc(C(C)(C)C)cc2)C1c1ccccc1 (stereo not given) | > 400 |  |
| CCOC(=O)C1=C(Nc2ccc(C)cc2)C(=O)N(c2ccc(C)cc2)C1c1ccccc1 (stereo not given) | 19 |  |
| CCOC(=O)C1=C(Nc2ccc(Oc3ccccc3)cc2)C(=O)N(c2ccc(Oc3ccccc3)cc2)C1c1ccccc1 (stereo not given) | > 400 |  |
| CCOC(=O)C1=C(Nc2ccc(C(F)(F)F)cc2)C(=O)N(c2ccc(C(F)(F)F)cc2)C1c1cccc([N+](=O)[O-])c1 (stereo not given) | > 400 |  |
| CCOC(=O)C1=C(Nc2ccc(C(F)(F)F)cc2)C(=O)N(c2ccc(C(F)(F)F)cc2)C1c1ccc(Cl)cc1 (stereo not given) | > 400 |  |
